ChEMBL document CHEMBL1250490, “Synthesis, characterization, antiamoebic activity and cytotoxicity of novel series of pyrazoline derivatives bearing quinoline tail” (Eur J Med Chem, 2010)

Test system: MCF7
Experiment: Cytotoxicity against human MCF7 cells after 48 hrs by MTT assay
Type: cell-based
Details: MCF7, 48 h
Outline: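 MCF-7 cells were kept as monolayers in DMEM with 10% fetal calf serum and penicillin. They were plated at 1.2×10⁴ cells/well and grown 48 h before dosing. Compounds were dissolved as 20% DMSO stocks and diluted in complete medium. After 48 h exposure, MTT was added for 4 h at 37 °C and dissolved in DMSO. Absorbance was read at 570 nm (reference 655 nm); viability is relative to untreated cells. Triplicate, repeated thrice.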

`Cc1ncc([N+](=O)[O-])n1CCO` [METRONIDAZOLE] was tested, and the IC50 was greater than 100 µM.
